Tests used:
[1] = Partition coefficient (logP); assay type: physicochemical; conditions: octanol/water
Outline: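 50-100 μCi of tracer in 0.1 M phosphate buffer pH 7.4 (5 mL) plus n-octanol (5 mL). Shaken vigorously for 30 min at 37 °C, five mixtures. 100 μL of each layer gamma-counted. log P from the octanol/water count ratio, n = 5. A calculated value was also obtained with Pallas 1.2.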

[2] = species: Rattus norvegicus; test: Biodistribution of [11C]-CGP- 12388 (10 minutes post injection) in lung of male wistar rats; assay type: ADME, organism-based; conditions: in vivo
Outline: (§1)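 Male Wistar rats (200 ± 20 g) under pentobarbital anesthesia (60 mg/kg ip) got iv saline (controls, n = 4) or 500 μg (±)-propranolol (blocking, n = 4) <1 min before the tracer. Tracer dose was 1 MBq (30 pmol) in 0.3 mL. Rats were killed by heart extirpation at 10 min and tissues counted. Plasma was spun 3 min at 1000g. Uptake is given as DAR, mean ± SD.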

[3] = species: Rattus norvegicus; test: Biodistribution of [11C]-CGP- 12388 (10 minutes post injection) in heart of male wistar rats; assay type: ADME, organism-based; conditions: in vivo; outline: as §1
[4] = species: Rattus norvegicus; test: Biodistribution of [11C]-CGP- 12388 (60 minutes post injection) in intestine bone of male wistar rats; assay type: ADME, organism-based; conditions: in vivo, 1 h, in the assay text read “intestine” for “intestine bone”
Outline: (§2)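 Wistar males (200 ± 20 g) were given pentobarbital 60 mg/kg ip, plus 15-20 mg/kg if needed before dissection. Saline controls (n = 6) or 500 μg (±)-propranolol iv blocking rats (n = 4) were pretreated <1 min before 1 MBq (30 pmol) tracer in 0.3 mL. Sacrifice and dissection were at 60 min. DAR = (cpm/g tissue)/(injected cpm/g body weight); mean ± SD.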

[5] = species: Rattus norvegicus; test: Biodistribution of [11C]-CGP- 12388 (60 minutes post injection) in spleen of male wistar rats; assay type: ADME, organism-based; conditions: in vivo, 1 h; outline: as §2
[6] = species: Rattus norvegicus; test: Biodistribution of [11C]-CGP- 12388 (10 minutes post injection) in intestine of male wistar rats; assay type: ADME, organism-based; conditions: in vivo; outline: as §1
[7] = species: Rattus norvegicus; test: Biodistribution of [11C]-CGP- 12388 (60 minutes post injection) in liver of male wistar rats; assay type: ADME, organism-based; conditions: in vivo, 1 h; outline: as §2
[8] = species: Rattus norvegicus; test: Biodistribution of [11C]-CGP- 12388 (60 minutes post injection) in kidney of male wistar rats; assay type: ADME, organism-based; conditions: in vivo, 1 h; outline: as §2
[9] = species: Rattus norvegicus; test: Biodistribution of [11C]-CGP- 12388 (10 minutes post injection) in cortex of male wistar rats; assay type: ADME, organism-based; conditions: in vivo; outline: as §1
[10] = species: Rattus norvegicus; test: Biodistribution of [11C]-CGP- 12388 (10 minutes post injection) in kidney of male wistar rats; assay type: ADME, organism-based; conditions: in vivo; outline: as §1
[11] = species: Rattus norvegicus; test: Biodistribution of [11C]-CGP- 12388 (60 minutes post injection) in heart of male wistar rats; assay type: ADME, organism-based; conditions: in vivo, 1 h; outline: as §2
[12] = species: Rattus norvegicus; test: Biodistribution of [11C]-CGP- 12388 (10 minutes post injection) in muscle of male wistar rats; assay type: ADME, organism-based, Muscle tissue; conditions: in vivo; outline: as §1
[13] = species: Rattus norvegicus; test: Biodistribution of [11C]-CGP- 12388 (60 minutes post injection) in fat of male wistar rats; assay type: ADME, organism-based, Adipose tissue; conditions: in vivo, 1 h; outline: as §2
[14] = species: Rattus norvegicus; test: Biodistribution of [11C]-CGP- 12388 (10 minutes post injection) in red blood cells of male wistar rats; assay type: ADME, organism-based; conditions: in vivo; outline: as §1
[15] = species: Rattus norvegicus; test: Biodistribution of [11C]-CGP- 12388 (10 minutes post injection) in liver of male wistar rats; assay type: ADME, organism-based; conditions: in vivo; outline: as §1
[16] = species: Rattus norvegicus; test: Biodistribution of [11C]-CGP- 12388 (60 minutes post injection) in red blood cells of male wistar rats; assay type: ADME, organism-based; conditions: in vivo, 1 h; outline: as §2
[17] = species: Rattus norvegicus; test: Biodistribution of [11C]-CGP- 12388 (10 minutes post injection) in spleen of male wistar rats; assay type: ADME, organism-based; conditions: in vivo; outline: as §1
[18] = species: Rattus norvegicus; test: Biodistribution of [11C]-CGP- 12388 (60 minutes post injection) in lung of male wistar rats; assay type: ADME, organism-based; conditions: in vivo, 1 h; outline: as §2
[19] = species: Rattus norvegicus; test: Biodistribution of [11C]-CGP- 12388 (10 minutes post injection) in cerebellum of male wistar rats; assay type: ADME, organism-based; conditions: in vivo; outline: as §1
[20] = species: Rattus norvegicus; test: Biodistribution of [11C]-CGP- 12388 (60 minutes post injection) in plasma of male wistar rats; assay type: ADME, organism-based; conditions: in vivo, 1 h; outline: as §2
[21] = species: Rattus norvegicus; test: Biodistribution of [11C]-CGP- 12388 (60 minutes post injection) in bone of male wistar rats; assay type: ADME, organism-based, Bone element; conditions: in vivo, 1 h; outline: as §2
[22] = species: Rattus norvegicus; test: Biodistribution of [11C]-CGP- 12388 (60 minutes post injection) in cerebellum of male wistar rats; assay type: ADME, organism-based; conditions: in vivo, 1 h; outline: as §2
[23] = species: Rattus norvegicus; test: Biodistribution of [11C]-CGP- 12388 (60 minutes post injection) in cortex of male wistar rats; assay type: ADME, organism-based; conditions: in vivo, 1 h; outline: as §2
[24] = species: Rattus norvegicus; test: Biodistribution of [11C]-CGP- 12388 (10 minutes post injection) in plasma of male wistar rats; assay type: ADME, organism-based; conditions: in vivo; outline: as §1
[25] = species: Rattus norvegicus; test: Biodistribution of [11C]-CGP- 12388 (10 minutes post injection) in trachea of male wistar rats; assay type: ADME, organism-based; conditions: in vivo; outline: as §1
[26] = species: Rattus norvegicus; test: Biodistribution of [11C]-CGP- 12388 (10 minutes post injection) in fat of male wistar rats; assay type: ADME, organism-based, Adipose tissue; conditions: in vivo; outline: as §1
[27] = species: Rattus norvegicus; test: Biodistribution of [11C]-CGP- 12388 (60 minutes post injection) in muscle of male wistar rats; assay type: ADME, organism-based, Muscle tissue; conditions: in vivo, 1 h; outline: as §2
[28] = species: Rattus norvegicus; test: Biodistribution of [11C]-CGP- 12388 (10 minutes post injection) in bone of male wistar rats; assay type: ADME, organism-based, Bone element; conditions: in vivo; outline: as §1
[29] = species: Rattus norvegicus; test: Biodistribution of [11C]-CGP- 12388 (60 minutes post injection) in trachea of male wistar rats; assay type: ADME, organism-based; conditions: in vivo, 1 h; outline: as §2

In the case of [3H]c1cc([3H])c2c(c1OCC(O)CNC(C)(C)C)=NC(=O)N=2 (configuration not stated), the logP [1] is reported as -0.5, the DAR [2] is reported as 2.3 and the DAR [3] is reported as 0.94.
C[11CH](C)NC[C@H](O)COc1cccc2[nH]c(O)nc12 gave a DAR [4] of 1.14, a DAR [5] of 0.49 and a DAR [6] of 0.55. For the same compound, the DAR [7] was 0.68, the DAR [8] was 0.94 and the DAR [9] was 0.07. For the same compound, the DAR [10] was 2.44, the logP [1] was -0.64 and the DAR [11] was 0.76. It also gave a DAR [12] of 0.23, a DAR [13] of 0.26 and a DAR [14] of 0.7. For the same compound, the DAR [2] was 1.26, the DAR [15] was 1.65 and the DAR [16] was 0.49. For the same compound, the DAR [17] was 0.78, the DAR [18] was 0.88 and the DAR [19] was 0.09. The DAR [20] was 0.4, the DAR [21] was 0.23 and the DAR [3] was 0.72. It also gave a DAR [22] of 0.26, a DAR [23] of 0.25 and a DAR [24] of 0.5. For the same compound, the DAR [25] was 0.7, the DAR [26] was 0.16 and the DAR [27] was 0.36. The DAR [28] was 0.2 and the DAR [29] was 0.86.

Reference: ChEMBL document CHEMBL1130239, “Synthesis and evaluation of (S)-4-(3-(2'-[11C]isopropylamino)-2-hydroxypropoxy) -2H-benzimidazol -2-one ((S)-[11C]CGP 12388) and (S)-4-(3-((1'-[18F]-fluoroisopropyl)amino)-2-hydroxypropoxy) -2H- benzimidazol-2-one ((S)-[18F]fluoro-CGP 12388) for visualization of beta-adrenoceptors with positron …” (J Med Chem, 1997)
